Source: ChEMBL document CHEMBL3297737, “Discovery of the first potent and orally available agonist of the orphan G-protein-coupled receptor 52” (J Med Chem, 2014)
Activity calls are given as the source filed them. The calls are words filed in the database; no cut-off is given here.

Columns and labels:
[1] = biological target: T1, G-protein coupled receptor 52 (Homo sapiens, UniProt Q9Y2T5); assay: Agonist activity at human GPR52 expressed in CHO cells assessed as cAMP production after 30 mins by Alphascreen assay relative to N-(2-Hydroxyethyl)-3-{2-[3-(trifluoromethyl)benzyl]-1-benzofuran-4-yl}benzamide; format: functional, cell-based
[2] = biological target: T1, G-protein coupled receptor 52; assay: Agonist activity at human GPR52 expressed in CHO cells assessed as cAMP production after 30 mins by Alphascreen assay; format: functional, cell-based
[3] = biological target: T1, G-protein coupled receptor 52; assay: Agonist activity at human GPR52 expressed in CHO cells assessed as cAMP production at 10 uM after 30 mins by Alphascreen assay; format: functional, cell-based
[4] = biological target: T1, G-protein coupled receptor 52; assay: Agonist activity at GPR52 (unknown origin)
[5] = biological target: T1, G-protein coupled receptor 52; assay: Agonist activity at GPR52 (unknown origin) relative to control
[6] = Ratio of AUC from brain to plasma in mouse at 30 mg/kg, po; format: ADME, organism-based; set-up: dose 30 mg/kg, route oral; conditions: read-out: Ratio AUC
How it was run: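 Brain/plasma AUC ratio determined in mice after oral administration of 30 mg/kg.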

[7] = biological target: Glutamate [NMDA] receptor (Homo sapiens) (UniProt Q05586+Q12879+Q13224+O15399+O60391+Q14957+Q8TCU5); assay: Agonist activity at NMDA receptor (unknown origin)
[8] = biological target: D(1A) dopamine receptor (Homo sapiens) (UniProt P21728); assay: Agonist activity at human dopamine D1 receptor expressed in CHO cells; format: cell-based
How it was run: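 cAMP production measured in CHO cells expressing human dopamine D1 receptor (DRD1). Mean ± SD, n = 4.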

Mus musculus [9] = assay: Toxicity in ICR mouse assessed as cataleptogenic effect at 100 mg/kg, po after 1 to 2 hrs; format: organism-based; set-up: dose 100 mg/kg, route oral; conditions: in vivo
How it was run: (§1)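 Male ICR mice, 6–7 weeks old, dosed orally (10–100 mg/kg). Tested 1 and 2 h post-dose by placing forepaws on a steel bar, hind legs on the surface. Time holding immobile posture recorded, capped at 30 s. Three trials averaged per mouse. n = 6 per group. Williams test versus vehicle.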

Homo sapiens [10] = organism: Homo sapiens; assay: Agonist activity at 5HT2 receptor (unknown origin)
[11] = biological target: D(1A) dopamine receptor (Homo sapiens) (UniProt P21728); assay: Agonist activity at dopamine D1 receptor (unknown origin)
Homo sapiens [12] = organism: Homo sapiens; assay: Agonist activity at AMPA receptor (unknown origin)
Mus musculus [13] = assay: Toxicity in ICR mouse assessed as extrapyramidal side effects at 100 mg/kg, po after 1 to 2 hrs; format: organism-based; set-up: dose 100 mg/kg, route oral; conditions: in vivo; how it was run: as §1
[14] = biological target: D(2) dopamine receptor (Homo sapiens) (UniProt P14416); assay: Agonist activity at dopamine D2 receptor (unknown origin)
[15] = Cmax in mouse at 1 mg/kg, po administered via cassette dosing; format: ADME, organism-based; set-up: dose 1 mg/kg, route oral; conditions: in vivo
How it was run: (§2)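 Mouse cassette dosing at 0.1 mg/kg iv and 1 mg/kg po. Plasma Cmax, AUC0–8h and oral bioavailability determined.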

[16] = Oral bioavailability in mouse at 1 mg/kg administered via cassette dosing; format: ADME, organism-based; conditions: in vivo; how it was run: as §2
[17] = AUC (0 to 8 hrs) in mouse at 1 mg/kg, po administered via cassette dosing; format: ADME, organism-based; set-up: time < 8 hr, dose 1 mg/kg, route oral; conditions: plasma; how it was run: as §2
Mus musculus [18] = assay: Antipsychotic activity against methamphetamine-induced hyperlocomotion in po dosed ICR mouse administered 60 mins prior to methamphetamine challenge measured 150 mins post compound challenge; format: functional, organism-based
How it was run: (§3)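 Male ICR mice, 7–8 weeks old, each in its own cage. Locomotor activity monitored. Compound given orally (1–30 mg/kg) after 60 min habituation. Methamphetamine 2 mg/kg sc injected 60 min later. Activity counts recorded for 150 min after compound dosing. n = 6–7 per group. Williams test versus vehicle + methamphetamine.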

Mus musculus [19] = assay: Antipsychotic activity against methamphetamine-induced hyperlocomotion in ICR mouse at 3 mg/kg, po administered 60 mins prior to methamphetamine challenge measured 150 mins post compound challenge; format: functional, organism-based; set-up: dose 3 mg/kg; how it was run: as §3

T1 sequence (Q9Y2T5 whole entry): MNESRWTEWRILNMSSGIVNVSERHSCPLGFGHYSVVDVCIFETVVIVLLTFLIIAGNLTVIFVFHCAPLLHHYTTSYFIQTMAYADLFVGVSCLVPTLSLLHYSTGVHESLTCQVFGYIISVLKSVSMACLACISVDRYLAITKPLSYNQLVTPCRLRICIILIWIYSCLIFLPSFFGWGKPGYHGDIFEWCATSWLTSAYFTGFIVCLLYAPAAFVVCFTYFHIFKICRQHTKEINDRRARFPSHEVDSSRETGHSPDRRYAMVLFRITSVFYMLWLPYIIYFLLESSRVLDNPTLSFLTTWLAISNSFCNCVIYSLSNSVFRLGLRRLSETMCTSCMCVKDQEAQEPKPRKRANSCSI
Chain of D(1A) dopamine receptor (Homo sapiens) (P21728 whole entry): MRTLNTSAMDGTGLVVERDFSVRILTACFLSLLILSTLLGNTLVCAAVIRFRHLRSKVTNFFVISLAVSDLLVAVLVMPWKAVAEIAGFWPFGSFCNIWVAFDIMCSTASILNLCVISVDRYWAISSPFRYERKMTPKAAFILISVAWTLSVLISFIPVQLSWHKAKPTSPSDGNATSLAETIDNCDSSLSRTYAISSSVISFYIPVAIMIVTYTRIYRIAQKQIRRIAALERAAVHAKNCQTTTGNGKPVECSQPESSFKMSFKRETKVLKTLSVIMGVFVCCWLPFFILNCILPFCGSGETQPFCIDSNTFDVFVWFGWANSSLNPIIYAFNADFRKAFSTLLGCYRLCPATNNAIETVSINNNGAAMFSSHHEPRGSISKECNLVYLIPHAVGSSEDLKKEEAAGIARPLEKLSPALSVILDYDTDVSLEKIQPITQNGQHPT
Chain of D(2) dopamine receptor (Homo sapiens) (P14416 whole entry): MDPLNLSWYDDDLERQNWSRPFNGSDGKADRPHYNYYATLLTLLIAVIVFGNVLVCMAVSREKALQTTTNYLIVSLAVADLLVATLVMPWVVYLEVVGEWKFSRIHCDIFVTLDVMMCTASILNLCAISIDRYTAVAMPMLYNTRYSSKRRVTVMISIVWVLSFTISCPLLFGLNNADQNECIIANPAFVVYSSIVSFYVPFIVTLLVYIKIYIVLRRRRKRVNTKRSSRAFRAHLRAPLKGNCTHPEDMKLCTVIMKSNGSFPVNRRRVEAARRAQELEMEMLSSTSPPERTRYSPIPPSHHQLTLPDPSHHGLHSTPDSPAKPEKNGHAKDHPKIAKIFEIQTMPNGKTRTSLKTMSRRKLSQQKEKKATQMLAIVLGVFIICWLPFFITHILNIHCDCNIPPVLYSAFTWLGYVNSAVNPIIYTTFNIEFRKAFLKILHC

For NC(=O)CNC(=O)c1cccc(-c2cccc3cc(Cc4cccc(C(F)(F)F)c4)sc23)c1, the Emax [1] was 102% and the EC50 [2] was 0.055 µM.

Molecule O=C(NCCO)c1cccc(-c2cccc3cc(Cc4cccc(C(F)(F)F)c4)sc23)c1 has an Emax [1] of 79.6% and an EC50 [2] of 0.0372 µM.

Work on O=C(NCCO)c1cccc(-c2cccc3cn(Cc4cccc(C(F)(F)F)c4)nc23)c1 yielded an Emax [1] of 69.7% and an EC50 [2] of 0.0646 µM.

COc1ccc(-c2ccnc(NCCc3ccc(OC)c(OC)c3)n2)cc1 gave an EC50 [2] of over 10 µM and an Activity [3] of 33%.

For NC(=O)CNC(=O)c1cccc(-c2ccc(F)c3cc(Cc4cccc(C(F)(F)F)c4)sc23)c1, the Emax [1] was 107% and the EC50 [2] was 0.0832 µM.

COCCNC(=O)c1cccc(-c2cccc3cc(Cc4cccc(C(F)(F)F)c4)sc23)c1 gave an Emax [1] of 85% and an EC50 [2] of 0.0427 µM.

Cc1c(Cc2cccc(C(F)(F)F)c2)oc2c(-c3cccc(C(=O)NCCO)c3)cccc12 gave an Emax [1] of 71.5% and an EC50 [2] of 0.0813 µM.

O=C(NCCO)c1cccc(-c2cccc3cc(Cc4cccc(C(F)(F)F)c4)oc23)c1 showed an Emax [1] of 74.8% and an EC50 [2] of 0.0347 µM.

O=C(NCCO)c1cccc(-c2cccc(OCCc3cccc(C(F)(F)F)c3)n2)c1 showed an EC50 [4] of 0.646 µM and an Emax [5] of 73.1%.

Molecule O=C(NCCO)c1cccc(-c2cccc3nn(Cc4cccc(C(F)(F)F)c4)cc23)c1 has an Emax [1] of 79.1% and an EC50 [2] of 0.0389 µM.

Cc1c(Cc2cccc(C(F)(F)F)c2)oc2cccc(-c3cccc(C(=O)NCCO)c3)c12 gave an EC50 [2] of over 10 µM and an Activity [3] of 20%.

O=C(NCCO)c1cccc(-c2cccc(OCCc3cc(F)cc(Cl)c3)n2)c1 gave an EC50 [4] of 0.347 µM and an Emax [5] of 79%.

Molecule O=C(NCCO)c1cccc(-c2cccc3sc(Cc4cccc(C(F)(F)F)c4)cc23)c1 has an Emax [1] of 68.6% and an EC50 [2] of 0.038 µM.

O=C(NCCO)c1cccc(-c2cccc3oc(Cc4cccc(C(F)(F)F)c4)cc23)c1 showed an Emax [1] of 85.7% and an EC50 [2] of 0.0282 µM.

O=C(NCCO)c1cccc(-c2cccc3c2OC(Cc2cccc(C(F)(F)F)c2)C3)c1 (racemic) gave an Emax [1] of 56.1% and an EC50 [2] of 0.209 µM.

With COCCNC(=O)c1cccc(-c2cccc3cc(Cc4cc(F)cc(Cl)c4)sc23)c1 the Kp [6] was 0.94, the Activity [7] was “inactive” and the Activity [8] was “inactive”. The Emax [1] was 79.8%, the Activity (Mus musculus [9]) was “Non-toxic” and the Activity (Homo sapiens [10]) was “inactive”. For the same molecule, the EC50 [2] was 0.0295 µM, the Activity [11] was “inactive” and the Activity (Homo sapiens [12]) was “inactive”. For the same molecule, the Activity (Mus musculus [13]) was “Non-toxic”, the Activity [14] was “inactive” and the Cmax [15] was 0.108 µg/mL. The bioavailability [16] was 73%, the AUC(0-t) at 8 h [17] was 0.614 µg·h/mL and the Activity (Mus musculus [18]) was “Dose-dependent effect”. The Activity (Mus musculus [19]) was “Active”.

In the case of O=C(NCCO)c1cccc(-c2cccc3c2CC(Cc2cccc(C(F)(F)F)c2)O3)c1 (racemic), the Emax [1] is reported as 45.9% and the EC50 [2] is reported as 0.646 µM.
